According to ChEMBL document CHEMBL1828552, “Synthesis and studies of novel 2-(4-cyano-3-trifluoromethylphenyl amino)-4-(quinoline-4-yloxy)-6-(piperazinyl/piperidinyl)-s-triazines as potential antimicrobial, antimycobacterial and anticancer agents” (2011):
≈ marks a conversion by molar mass, not a printed value.

Tests used:
Staphylococcus aureus [1] = assay: Antibacterial activity against 10^5 CFU/mL Staphylococcus aureus MTCC 96 after 24 hrs by disc diffusion technique; assay type: functional
Outline: (§1)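 Disc diffusion on Mueller–Hinton agar poured 5 mm deep. The surface was swabbed with a 10⁵ CFU/mL […] suspension. Filter-paper discs 6.25 mm in diameter were soaked in compound in DMSO and placed on the agar. Plates were incubated 24 h at 37 ± 1 °C, and the inhibition zone was measured in mm. A DMSO disc served as blank.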

Staphylococcus aureus [2] = assay: Antibacterial activity against 10^5 CFU/mL Staphylococcus aureus MTCC 96 after 24 hrs by agar streak dilution method; assay type: functional; conditions: MTCC 96, 24 h
Outline: (§2)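 Agar streak dilution. Stock 100 µg/mL in DMSO; graded amounts were mixed into molten nutrient agar and poured at 4–5 mm depth. Plates carried serial dilutions over […]. About 10⁵ CFU/mL of each bacterium was applied, and plates were incubated at 37 ± 1 °C for 24 h. MIC was read from the dilution series.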

Bacillus cereus [3] = assay: Antibacterial activity against 10^5 CFU/mL Bacillus cereus MTCC 619 after 24 hrs by disc diffusion technique; assay type: functional; outline: as §1
Bacillus cereus [4] = assay: Antibacterial activity against 10^5 CFU/mL Bacillus cereus MTCC 619 after 24 hrs by agar streak dilution method; assay type: functional; conditions: MTCC 619, 24 h; outline: as §2
DU-145 = assay: Cytotoxicity against […] human DU145 cells after 48 hrs by SRB assay; assay type: functional; conditions: DU-145, 48 h
Outline: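 SRB assay in DU-145 cells grown in RPMI 1640 with 10% FBS and 2 mM L-glutamine. Cells were plated and held 24 h before addition of four 10-fold concentrations. After 48 h, cells were TCA-fixed, stained with 0.4% SRB and read at 540 nm. GI50, TGI and LC50 were derived against time-zero and control wells; each value is the mean of three experiments.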

Escherichia coli [5] = assay: Antibacterial activity against 10^5 CFU/mL Escherichia coli MTCC 739 after 24 hrs by disc diffusion technique; assay type: functional; outline: as §1
Escherichia coli [6] = assay: Antibacterial activity against 10^5 CFU/mL Escherichia coli MTCC 739 after 24 hrs by agar streak dilution method; assay type: functional; conditions: MTCC 739, 24 h; outline: as §2
Pseudomonas aeruginosa [7] = assay: Antibacterial activity against 10^5 CFU/mL Pseudomonas aeruginosa MTCC 741 after 24 hrs by disc diffusion technique; assay type: functional; outline: as §1
Pseudomonas aeruginosa [8] = assay: Antibacterial activity against 10^5 CFU/mL Pseudomonas aeruginosa MTCC 741 after 24 hrs by agar streak dilution method; assay type: functional; conditions: MTCC 741, 24 h; outline: as §2
Klebsiella pneumoniae [9] = assay: Antibacterial activity against 10^5 CFU/mL Klebsiella pneumoniae MTCC 109 after 24 hrs by disc diffusion technique; assay type: functional; outline: as §1
Klebsiella pneumoniae [10] = assay: Antibacterial activity against 10^5 CFU/mL Klebsiella pneumoniae MTCC 109 after 24 hrs by agar streak dilution method; assay type: functional; conditions: MTCC 109, 24 h; outline: as §2
Salmonella typhi [11] = assay: Antibacterial activity against 10^5 CFU/mL Salmonella typhi MTCC 733 after 24 hrs by disc diffusion technique; assay type: functional, Salmonella enterica subsp. enterica serovar Typhi
Outline: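 Disc diffusion. Mueller-Hinton agar autoclaved 120 °C 30 min, poured 5 mm deep. Surface swabbed with 10⁵ CFU/mL suspension […]. 6.25 mm filter-paper discs soaked in compound in DMSO; DMSO-only disc as blank. Incubated 37 ± 1 °C, 24 h for bacteria or 48 h for fungi. Ciprofloxacin and ketoconazole discs as reference drugs. Inhibition zone measured in mm.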

Salmonella typhi [12] = assay: Antibacterial activity against 10^5 CFU/mL Salmonella typhi MTCC 733 after 24 hrs by agar streak dilution method; assay type: functional, Salmonella enterica subsp. enterica serovar Typhi; conditions: Salmonella enterica, MTCC 733, 24 h
Proteus vulgaris [13] = assay: Antibacterial activity against 10^5 CFU/mL Proteus vulgaris MTCC 1771 after 24 hrs by disc diffusion technique; assay type: functional; outline: as §1
Proteus vulgaris [14] = assay: Antibacterial activity against 10^5 CFU/mL Proteus vulgaris MTCC 1771 after 24 hrs by agar streak dilution method; assay type: functional; conditions: MTCC 1771, 24 h; outline: as §2
Shigella flexneri [15] = assay: Antibacterial activity against 10^5 CFU/mL Shigella flexneri MTCC 1457 after 24 hrs by disc diffusion technique; assay type: functional; outline: as §1
Shigella flexneri [16] = assay: Antibacterial activity against 10^5 CFU/mL Shigella flexneri MTCC 1457 after 24 hrs by agar streak dilution method; assay type: functional; conditions: MTCC 1457, 24 h; outline: as §2
Aspergillus niger [17] = assay: Antifungal activity against 10^5 CFU/mL Aspergillus niger MTCC 282 after 48 hrs by disc diffusion technique; assay type: functional
Aspergillus niger [18] = assay: Antifungal activity against 10^5 CFU/mL Aspergillus niger MTCC 282 after 48 hrs by agar streak dilution method; assay type: functional; conditions: MTCC 282, 48 h
Outline: (§3)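 Agar streak dilution for fungi. Stock 100 µg/mL in DMSO; graded amounts were mixed into molten Sabouraud dextrose agar and poured at 4–5 mm depth. Serial dilutions ran over […]. About 10⁵ CFU/mL inoculum was applied, with incubation at 37 ± 1 °C for 48 h. MIC was read from the dilution series.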

Aspergillus fumigatus [19] = assay: Antifungal activity against 10^5 CFU/mL Aspergillus fumigatus MTCC 343 after 48 hrs by disc diffusion technique; assay type: functional
Aspergillus fumigatus [20] = assay: Antifungal activity against 10^5 CFU/mL Aspergillus fumigatus MTCC 343 after 48 hrs by agar streak dilution method; assay type: functional; conditions: MTCC 343, 48 h; outline: as §3
Aspergillus clavatus [21] = assay: Antifungal activity against 10^5 CFU/mL Aspergillus clavatus MTCC 1323 after 48 hrs by disc diffusion technique; assay type: functional
Aspergillus clavatus [22] = assay: Antifungal activity against 10^5 CFU/mL Aspergillus clavatus MTCC 1323 after 48 hrs by agar streak dilution method; assay type: functional; conditions: MTCC 1323, 48 h; outline: as §3
Candida albicans [23] = assay: Antifungal activity against 10^5 CFU/mL Candida albicans MTCC 183 after 48 hrs by disc diffusion technique; assay type: functional
Candida albicans [24] = assay: Antifungal activity against 10^5 CFU/mL Candida albicans MTCC 183 after 48 hrs by agar streak dilution method; assay type: functional; conditions: MTCC 183, 48 h; outline: as §3

| SMILES | inhibition zone (IZ) (Staphylococcus aureus [1]) [mm] | MIC (Staphylococcus aureus [2]) [µg/mL] | inhibition zone (IZ) (Bacillus cereus [3]) [mm] | MIC (Bacillus cereus [4]) [µg/mL] | GI50 (DU-145) [µM] | LC50 (concentration giving 50% net cell kill relative to time zero) (DU-145) [µM] | TGI (DU-145) [µM] | inhibition zone (IZ) (Escherichia coli [5]) [mm] | MIC (Escherichia coli [6]) [µg/mL] | inhibition zone (IZ) (Pseudomonas aeruginosa [7]) [mm] | MIC (Pseudomonas aeruginosa [8]) [µg/mL] | inhibition zone (IZ) (Klebsiella pneumoniae [9]) [mm] | MIC (Klebsiella pneumoniae [10]) [µg/mL] | inhibition zone (IZ) (Salmonella typhi [11]) [mm] | MIC (Salmonella typhi [12]) [µg/mL] | inhibition zone (IZ) (Proteus vulgaris [13]) [mm] | MIC (Proteus vulgaris [14]) [µg/mL] | inhibition zone (IZ) (Shigella flexneri [15]) [mm] | MIC (Shigella flexneri [16]) [µg/mL] | inhibition zone (IZ) (Aspergillus niger [17]) [mm] | further results |
| --- | --- | --- | --- | --- | --- | --- | --- | --- | --- | --- | --- | --- | --- | --- | --- | --- | --- | --- | --- | --- | --- |
| CC(=O)N1CCN(c2nc(Nc3ccc(C#N)c(C(F)(F)F)c3)nc(Oc3ccnc4ccccc34)n2)CC1 | 26 | 12.5 (≈ 23.4 µM) | 24 | 12.5 (≈ 23.4 µM) | 75.1 | > 100 | > 100 | 24 | 12.5 (≈ 23.4 µM) | 24 | 12.5 (≈ 23.4 µM) | 23 | 50 (≈ 93.5 µM) | 23 | 100 (≈ 187 µM) | 27 | 6.25 (≈ 11.7 µM) | 23 | 25 (≈ 46.8 µM) | 21 | MIC (Aspergillus niger [18]): 100 µg/mL (≈ 187 µM); inhibition zone (IZ) (Aspergillus fumigatus [19]): 21 mm; MIC (Aspergillus fumigatus [20]): 100 µg/mL (≈ 187 µM); inhibition zone (IZ) (Aspergillus clavatus [21]): 27 mm; MIC (Aspergillus clavatus [22]): 12.5 µg/mL (≈ 23.4 µM); inhibition zone (IZ) (Candida albicans [23]): 17 mm; MIC (Candida albicans [24]): 100 µg/mL (≈ 187 µM) |
| CC(C)N1CCN(c2nc(Nc3ccc(C#N)c(C(F)(F)F)c3)nc(Oc3ccnc4ccccc34)n2)CC1 | 23 | 50 (≈ 93.5 µM) | 22 | 50 (≈ 93.5 µM) | > 100 | > 100 | > 100 | 22 | 50 (≈ 93.5 µM) | 22 | 25 (≈ 46.8 µM) | 21 | 100 (≈ 187 µM) | 21 | 100 (≈ 187 µM) | 21 | 100 (≈ 187 µM) | 21 | 50 (≈ 93.5 µM) | <10 | MIC (Aspergillus niger [18]): 100 µg/mL (≈ 187 µM); inhibition zone (IZ) (Aspergillus fumigatus [19]): 17 mm; MIC (Aspergillus fumigatus [20]): 100 µg/mL (≈ 187 µM); inhibition zone (IZ) (Aspergillus clavatus [21]): 17 mm; MIC (Aspergillus clavatus [22]): 100 µg/mL (≈ 187 µM); inhibition zone (IZ) (Candida albicans [23]): 18 mm; MIC (Candida albicans [24]): 100 µg/mL (≈ 187 µM) |
| N#Cc1ccc(Nc2nc(Oc3ccnc4ccccc34)nc(N3CCN(c4ccccn4)CC3)n2)cc1C(F)(F)F | 21 | 100 (≈ 176 µM) | 19 | 100 (≈ 176 µM) | 85.9 | > 100 | > 100 | 19 | 100 (≈ 176 µM) | 16 | 100 (≈ 176 µM) | 17 | 100 (≈ 176 µM) | 15 | 100 (≈ 176 µM) | 16 | 100 (≈ 176 µM) | 16 | 100 (≈ 176 µM) | <10 | MIC (Aspergillus niger [18]): 100 µg/mL (≈ 176 µM); inhibition zone (IZ) (Aspergillus fumigatus [19]): 12 mm; MIC (Aspergillus fumigatus [20]): 100 µg/mL (≈ 176 µM); inhibition zone (IZ) (Aspergillus clavatus [21]): <10 mm; MIC (Aspergillus clavatus [22]): 100 µg/mL (≈ 176 µM); inhibition zone (IZ) (Candida albicans [23]): 13 mm; MIC (Candida albicans [24]): 100 µg/mL (≈ 176 µM) |
